We go through 1 compound from publication PMC5909786 (Drug Design, Development and Therapy, 2018).

In series [1] the test system is Raji/VCR cell bearing BALB/c nude mice. The series can be described thus: In vivo antitumor activity. The conditions noted are these: 10 mg/kg of VCR intravenously twice a week for 3 weeks, n=6.
The nature of series [2]: In vivo tissue distribution. Further details: species or system Raji/VCR cell bearing BALB/c nude mice. The conditions noted are these: 10 mg/kg of VCR intravenous.
The test system of series [3] is Raji cells. The series can be described thus: In vitro cytotoxicity. The format is cell-based, human. The settings on record: Raji cells versus Raji/VCR cells, MTT, 72 hours.
The nature of series [4]: Systemic toxicity. The format is in vivo, BALB/c nude mice. The conditions noted are these: tumor-bearing mice, after 3 weeks of administration. In short, it runs like this:
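BALB/c nude mice (4–6 weeks, 18–22 g) carried subcutaneous right-flank xenografts of vincristine-resistant Raji cells (5×10^7 cells in 100 μL PBS). Mice were randomised into groups of six and dosed intravenously twice a week for 3 weeks with PBS control or test formulations (10 mg/kg drug). Body weight was recorded as a systemic toxicity read-out.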

Regarding `CC[C@]1(O)C[C@H]2CN(CCc3c([nH]c4ccccc34)[C@@](C(=O)OC)(c3cc4c(cc3OC)N(C=O)[C@H]3[C@@](O)(C(=O)OC)[C@H](OC(C)=O)[C@]5(CC)C=CCN6CC[C@]43[C@@H]65)C2)C1` [Free VCR, vincristine], in series [1], the “Tumor volume / tumor growth (in words)” value is recorded as “not statistically different from the negative control”. In addition, the “Drug distribution over time (in words)” value in series [2] is “rapidly reached a high level during the first few hours and reduced over time”. In series [3], the “In vitro cytotoxicity (in words)” value is reported as “higher cytotoxicity in Raji cells than Raji/VCR cells”. For the same compound, the “Body weight (in words)” value in series [4] is recorded as “reduction in body weight”.
